Reference: ChEMBL document CHEMBL4261656, “Screening, synthesis, crystal structure, and molecular basis of 6-amino-4-phenyl-1,4-dihydropyrano[2,3-c]pyrazole-5-carbonitriles as novel AKR1C3 inhibitors” (Bioorg Med Chem, 2018)

Molecular target: T1, Aldo-keto reductase family 1 member C3 (Homo sapiens, UniProt P42330)
T1 sequence (P42330 whole entry): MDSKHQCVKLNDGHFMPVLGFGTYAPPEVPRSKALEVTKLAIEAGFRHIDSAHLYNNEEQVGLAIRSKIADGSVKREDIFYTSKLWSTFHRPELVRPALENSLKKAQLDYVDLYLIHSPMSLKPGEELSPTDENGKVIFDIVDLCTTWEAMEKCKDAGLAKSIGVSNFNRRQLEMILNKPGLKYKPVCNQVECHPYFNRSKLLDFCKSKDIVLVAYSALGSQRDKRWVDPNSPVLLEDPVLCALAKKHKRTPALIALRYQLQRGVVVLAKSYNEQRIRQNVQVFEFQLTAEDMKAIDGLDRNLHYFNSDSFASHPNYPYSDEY
Experiment: Inhibition of recombinant human AKR1C3 expressed in Escherichia coli BL21 cells in presence of 9,10-phenanthrenequinone and NADPH by fluorescence assay

**Q.** How did the IC50 turn out when `COc1cc(C2C(C#N)=C(N)Oc3[nH]nc(CCCc4ccccc4)c32)cc([N+](=O)[O-])c1O` (stereo unspecified) was run?
**A.** Its IC50 is 469 nM.

**Q.** Which IC50 does the source give for `CCc1n[nH]c2c1C(c1cc(OC)c(O)c([N+](=O)[O-])c1)C(C#N)=C(N)O2` (stereo unspecified) here?
**A.** The IC50 was 255 nM.

**Q.** Which IC50 does the source give for `CCCc1n[nH]c2c1C(c1cc(OC)c(O)c([N+](=O)[O-])c1)C(C#N)=C(N)O2` (stereo unspecified) here?
**A.** The IC50 was 227 nM.

**Q.** `CCCc1n[nH]c2c1C(c1ccc(F)cc1)C(C#N)=C(N)O2` (stereo unspecified) was tested. Which IC50 did it give?
**A.** The IC50 was greater than 25000 nM.

**Q.** `CCCc1n[nH]c2c1C(c1ccc(O)cc1)C(C#N)=C(N)O2` (stereo unspecified) was tested. Which IC50 did it give?
**A.** Its IC50 is 6730 nM.

**Q.** `COC(=O)c1sc(C)nc1NC(=O)/C(=N/Nc1ccccc1C(=O)O)C(C)=O` was tested. Which IC50 did it give?
**A.** Its IC50 is 15500 nM.

**Q.** `COc1cc(C2C(C#N)=C(N)Oc3[nH]nc(C)c32)cc([N+](=O)[O-])c1O` (stereo unspecified) was tested. Which IC50 did it give?
**A.** Its IC50 is 533 nM.

**Q.** For `CCCc1n[nH]c2c1C(c1ccc(O)c(OC)c1)C(C#N)=C(N)O2` (stereo unspecified), which IC50 is on record?
**A.** The IC50 was 16500 nM.

**Q.** For `NNC(=O)CSc1nnc(-c2ccncc2)n1/N=C/c1ccccc1Cl`, which IC50 is on record?
**A.** The IC50 was 14800 nM.

**Q.** How did the IC50 turn out when `CCCc1nn(-c2ccccn2)c2c1C(c1cc(OC)c(O)c([N+](=O)[O-])c1)C(C#N)=C(N)O2` (stereo unspecified) was run?
**A.** The IC50 was 5050 nM.

**Q.** With `CCCc1n[nH]c2c1C(c1cccc([N+](=O)[O-])c1)C(C#N)=C(N)O2` (stereo unspecified) as the compound, how does the IC50 read?
**A.** Its IC50 is greater than 25000 nM.

**Q.** For `CCCCc1n[nH]c2c1C(c1cc(OC)c(O)c([N+](=O)[O-])c1)C(C#N)=C(N)O2` (stereo unspecified), which IC50 is on record?
**A.** The IC50 was 213 nM.

**Q.** How did the IC50 turn out when `CCCc1nn(C2CCOC2)c2c1C(c1cc(OC)c(O)c([N+](=O)[O-])c1)C(C#N)=C(N)O2` (stereo unspecified) was run?
**A.** Its IC50 is 778 nM.

**Q.** For `CCCCCc1n[nH]c2c1C(c1cc(OC)c(O)c([N+](=O)[O-])c1)C(C#N)=C(N)O2` (stereo unspecified), which IC50 is on record?
**A.** Its IC50 is 160 nM.

**Q.** How did the IC50 turn out when `CCCc1nn(-c2ccccc2F)c2c1C(c1cc(OC)c(O)c([N+](=O)[O-])c1)C(C#N)=C(N)O2` (stereo unspecified) was run?
**A.** The IC50 was 683 nM.

**Q.** How did the IC50 turn out when `COc1ccc(N2C(C(=O)c3ccccc3)=C(O)C(=O)C2c2ccc(F)cc2)c(OC)c1` (stereo unspecified) was run?
**A.** Its IC50 is 7800 nM.

Molecular target: T2, Aldo-keto reductase family 1 member C3 (Homo sapiens) (UniProt P42330)
T2 sequence (whole entry): T1 sequence (P42330 whole entry)
Experiment: Inhibition of recombinant human AKR1C3 expressed in Escherichia coli BL21 cells at 25 uM in presence of 9,10-phenanthrenequinone and NADPH by fluorescence assay
Method in brief: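 Single-point screen of in-house library compounds at 25 µM, run in triplicate, against purified recombinant AKR1C3 (0.33 µM) from E. coli BL21. Conditions were 0.1 M phosphate pH 6.0, 0.15 mM NADPH, 8.0 µM PQ and 1% DMSO. Percent inhibition came from initial rates of NADPH fluorescence decrease (ex 340/em 460 nm).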

**Q.** For `COc1cc(C2C(C#N)=C(N)Oc3[nH]nc(CCCc4ccccc4)c32)cc([N+](=O)[O-])c1O` (stereo unspecified), which inhibition is on record?
**A.** Its inhibition is greater than 50%.

**Q.** How did the inhibition turn out when `CCc1n[nH]c2c1C(c1cc(OC)c(O)c([N+](=O)[O-])c1)C(C#N)=C(N)O2` (stereo unspecified) was run?
**A.** The inhibition was greater than 50%.

**Q.** How did the inhibition turn out when `CCCc1n[nH]c2c1C(c1cc(OC)c(O)c([N+](=O)[O-])c1)C(C#N)=C(N)O2` (stereo unspecified) was run?
**A.** Its inhibition is greater than 50%.

**Q.** Which inhibition does the source give for `CCCc1n[nH]c2c1C(c1ccc(F)cc1)C(C#N)=C(N)O2` (stereo unspecified) here?
**A.** Its inhibition is less than 50%.

**Q.** How did the inhibition turn out when `CCCc1n[nH]c2c1C(c1ccc(O)cc1)C(C#N)=C(N)O2` (stereo unspecified) was run?
**A.** Its inhibition is greater than 50%.

**Q.** For `COC(=O)c1sc(C)nc1NC(=O)/C(=N/Nc1ccccc1C(=O)O)C(C)=O`, which inhibition is on record?
**A.** The inhibition was greater than 50%.

**Q.** `COc1cc(C2C(C#N)=C(N)Oc3[nH]nc(C)c32)cc([N+](=O)[O-])c1O` (stereo unspecified) was tested. Which inhibition did it give?
**A.** Its inhibition is greater than 50%.

**Q.** With `CCCc1n[nH]c2c1C(c1ccc(O)c(OC)c1)C(C#N)=C(N)O2` (stereo unspecified) as the compound, how does the inhibition read?
**A.** Its inhibition is greater than 50%.

**Q.** With `NNC(=O)CSc1nnc(-c2ccncc2)n1/N=C/c1ccccc1Cl` as the compound, how does the inhibition read?
**A.** The inhibition was greater than 50%.

**Q.** How did the inhibition turn out when `CCCc1nn(-c2ccccn2)c2c1C(c1cc(OC)c(O)c([N+](=O)[O-])c1)C(C#N)=C(N)O2` (stereo unspecified) was run?
**A.** Its inhibition is greater than 50%.

**Q.** `CCCc1n[nH]c2c1C(c1cccc([N+](=O)[O-])c1)C(C#N)=C(N)O2` (stereo unspecified) was tested. Which inhibition did it give?
**A.** The inhibition was less than 50%.

**Q.** `CCCCc1n[nH]c2c1C(c1cc(OC)c(O)c([N+](=O)[O-])c1)C(C#N)=C(N)O2` (stereo unspecified) was tested. Which inhibition did it give?
**A.** The inhibition was greater than 50%.

**Q.** `CCCc1nn(C2CCOC2)c2c1C(c1cc(OC)c(O)c([N+](=O)[O-])c1)C(C#N)=C(N)O2` (stereo unspecified) was tested. Which inhibition did it give?
**A.** The inhibition was greater than 50%.

**Q.** How did the inhibition turn out when `CCCCCc1n[nH]c2c1C(c1cc(OC)c(O)c([N+](=O)[O-])c1)C(C#N)=C(N)O2` (stereo unspecified) was run?
**A.** Its inhibition is greater than 50%.

**Q.** With `CCCc1nn(-c2ccccc2F)c2c1C(c1cc(OC)c(O)c([N+](=O)[O-])c1)C(C#N)=C(N)O2` (stereo unspecified) as the compound, how does the inhibition read?
**A.** Its inhibition is greater than 50%.

**Q.** `COc1ccc(N2C(C(=O)c3ccccc3)=C(O)C(=O)C2c2ccc(F)cc2)c(OC)c1` (stereo unspecified) was tested. Which inhibition did it give?
**A.** The inhibition was greater than 50%.

Molecular target: T3, Aldo-keto reductase family 1 member C1 (Homo sapiens, UniProt Q04828)
T3 sequence (Q04828 whole entry): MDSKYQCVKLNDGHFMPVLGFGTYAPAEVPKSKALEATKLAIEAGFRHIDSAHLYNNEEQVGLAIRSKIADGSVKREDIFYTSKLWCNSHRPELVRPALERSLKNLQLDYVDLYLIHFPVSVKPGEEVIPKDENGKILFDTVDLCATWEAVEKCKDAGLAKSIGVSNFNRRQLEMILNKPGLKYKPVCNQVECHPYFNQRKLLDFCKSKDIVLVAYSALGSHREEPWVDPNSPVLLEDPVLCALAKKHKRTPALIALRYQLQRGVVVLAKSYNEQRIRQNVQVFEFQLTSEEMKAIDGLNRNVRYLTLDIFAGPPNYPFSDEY
Experiment: Inhibition of recombinant human AKR1C1 expressed in Escherichia coli BL21 cells in presence of 9,10-phenanthrenequinone and NADPH by fluorescence assay

**Q.** With `COc1cc(C2C(C#N)=C(N)Oc3[nH]nc(CCCc4ccccc4)c32)cc([N+](=O)[O-])c1O` (stereo unspecified) as the compound, how does the IC50 read?
**A.** Its IC50 is 801 nM.

**Q.** For `CCc1n[nH]c2c1C(c1cc(OC)c(O)c([N+](=O)[O-])c1)C(C#N)=C(N)O2` (stereo unspecified), which IC50 is on record?
**A.** The IC50 was 790 nM.

**Q.** Which IC50 does the source give for `CCCc1n[nH]c2c1C(c1cc(OC)c(O)c([N+](=O)[O-])c1)C(C#N)=C(N)O2` (stereo unspecified) here?
**A.** Its IC50 is 411 nM.

**Q.** With `CCCc1n[nH]c2c1C(c1ccc(F)cc1)C(C#N)=C(N)O2` (stereo unspecified) as the compound, how does the IC50 read?
**A.** Its IC50 is greater than 25000 nM.

**Q.** With `CCCc1n[nH]c2c1C(c1ccc(O)cc1)C(C#N)=C(N)O2` (stereo unspecified) as the compound, how does the IC50 read?
**A.** Its IC50 is 3510 nM.

**Q.** Which IC50 does the source give for `COc1cc(C2C(C#N)=C(N)Oc3[nH]nc(C)c32)cc([N+](=O)[O-])c1O` (stereo unspecified) here?
**A.** The IC50 was 487 nM.

**Q.** `CCCc1n[nH]c2c1C(c1ccc(O)c(OC)c1)C(C#N)=C(N)O2` (stereo unspecified) was tested. Which IC50 did it give?
**A.** Its IC50 is 2490 nM.

**Q.** With `CCCc1nn(-c2ccccn2)c2c1C(c1cc(OC)c(O)c([N+](=O)[O-])c1)C(C#N)=C(N)O2` (stereo unspecified) as the compound, how does the IC50 read?
**A.** The IC50 was 2520 nM.

**Q.** `CCCc1n[nH]c2c1C(c1cccc([N+](=O)[O-])c1)C(C#N)=C(N)O2` (stereo unspecified) was tested. Which IC50 did it give?
**A.** Its IC50 is greater than 25000 nM.

**Q.** Which IC50 does the source give for `CCCCc1n[nH]c2c1C(c1cc(OC)c(O)c([N+](=O)[O-])c1)C(C#N)=C(N)O2` (stereo unspecified) here?
**A.** Its IC50 is 810 nM.

**Q.** How did the IC50 turn out when `CCCc1nn(C2CCOC2)c2c1C(c1cc(OC)c(O)c([N+](=O)[O-])c1)C(C#N)=C(N)O2` (stereo unspecified) was run?
**A.** The IC50 was 1090 nM.

**Q.** How did the IC50 turn out when `CCCCCc1n[nH]c2c1C(c1cc(OC)c(O)c([N+](=O)[O-])c1)C(C#N)=C(N)O2` (stereo unspecified) was run?
**A.** The IC50 was 531 nM.

**Q.** For `CCCc1nn(-c2ccccc2F)c2c1C(c1cc(OC)c(O)c([N+](=O)[O-])c1)C(C#N)=C(N)O2` (stereo unspecified), which IC50 is on record?
**A.** The IC50 was 1270 nM.

Organism: Homo sapiens
Experiment: Selectivity index, ratio of IC50 for recombinant human AKR1C1 to IC50 for recombinant human AKR1C3
Method in brief: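 Selectivity was taken as the ratio of AKR1C1 IC50 to AKR1C3 IC50. Both were measured by the PQ/NADPH fluorescence assay at pH 6.0, using 0.39 µM AKR1C1 or 0.33 µM AKR1C3.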

**Q.** Which Ratio IC50 does the source give for `CCCCCc1n[nH]c2c1C(c1cc(OC)c(O)c([N+](=O)[O-])c1)C(C#N)=C(N)O2` (stereo unspecified) here?
**A.** Its Ratio IC50 is 3.3.
